Source: ChEMBL document CHEMBL5252659, “Discovery of a Potent and Selective Naphthyridine-Based Chemical Probe for Casein Kinase 2” (ACS Med Chem Lett, 2023)
Converted amounts (≈) assume the structure as drawn. The source made the active and inactive calls. The calls are words filed in the database; no cut-off is given here.

Assays:
[1] = Aqueous kinetic solubility of compound in PBS at pH 7.4 incubated for 24 hrs by Chemiluminescent nitrogen determination assay; type: physicochemical; settings: for solubility kinetic at 24 h: PBS, pH 7.4, read-out: Kinetic_solubility; for Kinetic_solubility: buffer, pH 7.4, 24 h
[2] = biological target: T1, Casein kinase II subunit alpha (Homo sapiens, UniProt P68400); assay: Inhibition of C-terminal Nano-Luc fused human CK2alpha expressed in HEK293 cells using NanoBRET NanoGlo substrate in presence of tracer K10 by NanoBRET assay; type: cell-based
[3] = biological target: T2, Casein kinase II subunit alpha' (Homo sapiens, UniProt P19784); assay: Inhibition of C-terminal Nano-Luc fused human CK2alpha' expressed in HEK293 cells using NanoBRET NanoGlo substrate in presence of tracer K5 by NanoBRET assay; type: cell-based
[4] = biological target: T1, Casein kinase II subunit alpha; assay: Inhibition of wild type human CK2alpha in presence of ATP by radiometric kinase assay
[5] = biological target: T2, Casein kinase II subunit alpha'; assay: Inhibition of wild type human CK2alpha' in presence of ATP by radiometric kinase assay
[6] = biological target: Phosphatidylinositol 4-phosphate 5-kinase type-1 gamma (Homo sapiens) (UniProt O60331); assay: Inhibition of wild type human PIP5K1C at 1 uM by DiscoverX scanMAX assay relative to control; values are per cent of control
[7] = biological target: Death-associated protein kinase 2 (Homo sapiens, UniProt Q9UIK4); assay: Inhibition of wild type human DAPK2 in presence of ATP by radiometric kinase assay
[8] = biological target: T3, Homeodomain-interacting protein kinase 2 (Homo sapiens, UniProt Q9H2X6); assay: Inhibition of wild type human HIPK2 in presence of ATP by radiometric kinase assay
Target sequence in this assay (Q9H2X6 whole entry): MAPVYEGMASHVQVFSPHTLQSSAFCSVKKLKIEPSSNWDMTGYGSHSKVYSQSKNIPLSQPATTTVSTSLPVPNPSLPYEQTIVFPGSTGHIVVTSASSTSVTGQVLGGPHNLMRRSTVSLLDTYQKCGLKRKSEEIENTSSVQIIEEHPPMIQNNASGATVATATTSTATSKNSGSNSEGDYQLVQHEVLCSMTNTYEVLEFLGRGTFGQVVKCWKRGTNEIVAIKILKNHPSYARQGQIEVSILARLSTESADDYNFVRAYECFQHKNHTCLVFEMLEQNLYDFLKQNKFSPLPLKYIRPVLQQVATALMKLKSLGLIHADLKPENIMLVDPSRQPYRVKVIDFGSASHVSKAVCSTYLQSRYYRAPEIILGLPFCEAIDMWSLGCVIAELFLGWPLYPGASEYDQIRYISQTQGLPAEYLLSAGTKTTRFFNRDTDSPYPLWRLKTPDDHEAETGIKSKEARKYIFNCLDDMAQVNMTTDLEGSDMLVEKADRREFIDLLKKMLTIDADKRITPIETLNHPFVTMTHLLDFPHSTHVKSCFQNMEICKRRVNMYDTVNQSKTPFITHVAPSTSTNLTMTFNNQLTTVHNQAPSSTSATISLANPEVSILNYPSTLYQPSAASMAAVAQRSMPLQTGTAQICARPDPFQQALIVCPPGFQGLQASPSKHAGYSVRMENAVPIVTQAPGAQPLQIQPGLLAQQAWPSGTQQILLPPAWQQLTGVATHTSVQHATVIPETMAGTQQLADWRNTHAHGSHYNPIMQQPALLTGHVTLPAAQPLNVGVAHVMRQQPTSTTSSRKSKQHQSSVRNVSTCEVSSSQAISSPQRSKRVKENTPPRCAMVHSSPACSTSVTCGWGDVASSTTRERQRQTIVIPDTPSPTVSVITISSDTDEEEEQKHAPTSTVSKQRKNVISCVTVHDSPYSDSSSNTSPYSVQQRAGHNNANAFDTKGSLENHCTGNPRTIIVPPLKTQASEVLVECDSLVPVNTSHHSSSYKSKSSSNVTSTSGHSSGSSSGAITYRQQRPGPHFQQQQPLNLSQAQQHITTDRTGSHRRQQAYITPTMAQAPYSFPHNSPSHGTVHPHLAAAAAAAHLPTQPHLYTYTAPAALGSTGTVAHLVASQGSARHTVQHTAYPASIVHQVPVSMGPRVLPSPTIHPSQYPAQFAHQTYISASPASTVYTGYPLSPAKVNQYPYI

AMO1 [9] = assay: Antiproliferative activity against human AMO1 cells assessed as inhibition of cell proliferation at 1 uM incubated for 5 days by WST-1 assay; type: functional; set-up: scale not given: the % may be the effect or the level left; settings: time 5 day
L-363 [10] = assay: Antiproliferative activity against human L-363 cells assessed as inhibition of cell proliferation at 1 uM incubated for 5 days by WST-1 assay; type: functional; set-up: scale not given: the % may be the effect or the level left; settings: time 5 day
RM-82 = assay: (§1) Antiproliferative activity against human RM-82 cells assessed as inhibition of cell proliferation at 1 uM incubated for 5 days by WST-1 assay; type: functional; settings: time 5.0 day
STA-ET-1 = assay: (§2) Antiproliferative activity against human STA-ET-1 cells assessed as inhibition of cell proliferation at 1 uM incubated for 5 days by WST-1 assay; type: functional; settings: time 5.0 day
Procedure, shortened: (§3)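 Ewing sarcoma cell lines were exposed to a single 1 μM concentration for 5 days. Viability was reported as percent viability, as part of a preliminary single-dose screen.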

STA-ET-10 = assay: (§4) Antiproliferative activity against human STA-ET-10 cells assessed as inhibition of cell proliferation at 1 uM incubated for 5 days by WST-1 assay; type: functional; settings: time 5.0 day; procedure, shortened: as §3
[11] = Permeability of compound incubated for 5 hrs by PAMPA based CLND assay; type: ADME
[12] = biological target: T3, Homeodomain-interacting protein kinase 2; assay: Inhibition of wild type human HIPK2 at 1 uM by DiscoverX scanMAX assay relative to control; values are per cent of control
Target sequence in this assay (Q9H2X6 whole entry, looked up): as the sequence (Q9H2X6 whole entry) above

[13] = as §1; type: functional; set-up: scale not given: the % may be the effect or the level left; settings: time 5 day
[14] = as §2; type: functional; set-up: scale not given: the % may be the effect or the level left; settings: time 5 day; procedure, shortened: as §3
[15] = as §4; type: functional; set-up: scale not given: the % may be the effect or the level left; settings: time 5 day; procedure, shortened: as §3
MDA-MB-231 = assay: Anticancer activity against human MDA-MB-231 cells assessed as cell growth inhibition at 2 to 10 uM incubated for 24 to 72 hrs by WST-1 assay; settings: dose 2-10 µM, time lower […], time upper 72.0 hrs
AMO1 [16] = assay: Antiproliferative activity against pomalidomide resistant human AMO1 cells assessed as inhibition of cell proliferation at 1 uM incubated for 5 days by WST-1 assay; type: functional; set-up: scale not given: the % may be the effect or the level left; settings: time 5 day
L-363 [17] = assay: Antiproliferative activity against carfilzomib-resistant human L-363 cells assessed as inhibition of cell proliferation at 1 uM incubated for 5 days by WST-1 assay; type: functional; set-up: scale not given: the % may be the effect or the level left; settings: time 5 day
L-363 [18] = assay: Antiproliferative activity against bortezomib-resistant human L-363 cells assessed as inhibition of cell proliferation at 1 uM incubated for 5 days by WST-1 assay; type: functional; set-up: scale not given: the % may be the effect or the level left; settings: time 5 day
[19] = Antiproliferative activity against human MUG-Chor1 cells assessed as inhibition of cell proliferation at 1 uM incubated for 5 days by WST-1 assay; type: functional; set-up: scale not given: the % may be the effect or the level left; settings: time 5 day

T1 sequence (P68400 whole entry, the tested form may be a part): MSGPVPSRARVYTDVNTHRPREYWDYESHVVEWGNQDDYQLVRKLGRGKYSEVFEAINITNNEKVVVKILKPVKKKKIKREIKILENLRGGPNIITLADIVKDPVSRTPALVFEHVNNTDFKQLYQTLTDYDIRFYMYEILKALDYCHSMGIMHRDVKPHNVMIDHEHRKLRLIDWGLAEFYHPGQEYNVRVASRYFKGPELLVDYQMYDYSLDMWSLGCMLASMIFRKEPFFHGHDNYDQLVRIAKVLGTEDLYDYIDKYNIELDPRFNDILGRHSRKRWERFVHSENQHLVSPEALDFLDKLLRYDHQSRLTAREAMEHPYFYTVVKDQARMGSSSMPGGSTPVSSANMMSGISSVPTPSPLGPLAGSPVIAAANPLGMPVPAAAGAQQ
T2 sequence (P19784 whole entry, the tested form may be a part): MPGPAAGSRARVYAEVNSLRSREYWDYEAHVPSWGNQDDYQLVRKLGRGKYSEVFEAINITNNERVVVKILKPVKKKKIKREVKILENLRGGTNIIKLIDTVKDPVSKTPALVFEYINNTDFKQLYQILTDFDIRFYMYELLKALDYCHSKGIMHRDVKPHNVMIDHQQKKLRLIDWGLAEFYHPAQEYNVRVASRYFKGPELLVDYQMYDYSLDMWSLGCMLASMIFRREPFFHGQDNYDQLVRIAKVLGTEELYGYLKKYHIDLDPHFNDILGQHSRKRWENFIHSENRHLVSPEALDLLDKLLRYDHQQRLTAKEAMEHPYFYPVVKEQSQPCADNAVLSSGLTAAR
Death-associated protein kinase 2, sequence (Q9UIK4 whole entry): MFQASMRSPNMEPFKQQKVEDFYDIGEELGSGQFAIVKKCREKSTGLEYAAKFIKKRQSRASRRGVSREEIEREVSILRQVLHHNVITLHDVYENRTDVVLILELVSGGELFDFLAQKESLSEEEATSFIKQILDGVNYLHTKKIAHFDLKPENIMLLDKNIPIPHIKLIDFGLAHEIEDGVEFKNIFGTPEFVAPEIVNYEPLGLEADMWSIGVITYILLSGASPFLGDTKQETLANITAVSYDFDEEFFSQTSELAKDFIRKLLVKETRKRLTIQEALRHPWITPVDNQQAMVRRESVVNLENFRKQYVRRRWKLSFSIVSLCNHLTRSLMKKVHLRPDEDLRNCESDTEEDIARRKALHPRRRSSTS
Phosphatidylinositol 4-phosphate 5-kinase type-1 gamma (Homo sapiens), sequence (O60331 whole entry): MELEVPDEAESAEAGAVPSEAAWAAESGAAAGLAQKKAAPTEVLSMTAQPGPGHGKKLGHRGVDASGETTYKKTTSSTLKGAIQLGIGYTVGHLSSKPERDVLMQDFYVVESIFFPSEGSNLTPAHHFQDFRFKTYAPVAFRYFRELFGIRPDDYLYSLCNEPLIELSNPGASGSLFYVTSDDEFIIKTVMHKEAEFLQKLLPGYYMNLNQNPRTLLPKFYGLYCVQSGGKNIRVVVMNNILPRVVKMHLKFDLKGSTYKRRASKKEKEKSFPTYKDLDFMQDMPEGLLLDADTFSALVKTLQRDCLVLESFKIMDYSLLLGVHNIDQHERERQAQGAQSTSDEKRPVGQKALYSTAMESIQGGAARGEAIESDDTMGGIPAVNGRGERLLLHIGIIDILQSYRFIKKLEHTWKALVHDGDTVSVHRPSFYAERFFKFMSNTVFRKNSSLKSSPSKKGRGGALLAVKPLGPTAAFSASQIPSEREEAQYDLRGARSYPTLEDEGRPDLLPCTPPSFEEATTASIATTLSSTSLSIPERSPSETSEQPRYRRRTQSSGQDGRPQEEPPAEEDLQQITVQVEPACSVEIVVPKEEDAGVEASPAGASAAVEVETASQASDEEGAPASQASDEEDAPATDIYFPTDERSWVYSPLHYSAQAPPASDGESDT

Work on O=C(O)c1ccc2c(c1)nc(NCc1ccccc1)c1ccncc12 yielded a solubility kinetic at 24 h [1] of 202 µM (≈ 66.7 µg/mL).
Compound O=C(O)c1ccc2c(c1)nc(NCCc1cccc(F)c1)c1ccncc12 has a solubility kinetic at 24 h [1] of 188 µM (≈ 67.8 µg/mL).
O=C(O)c1ccc2c(c1)nc(Nc1ccc(F)c(Cl)c1)c1ccncc12 showed a Kinetic_solubility [1] of 148.4 µM.
In the case of O=C(O)c1ccc2c(c1)nc(Nc1ccccc1)c1ncncc12, the solubility kinetic at 24 h [1] is reported as 168 µM (≈ 53.2 µg/mL).
For O=C(O)c1ccc2c(c1)nc(NCc1ccccc1)c1ncccc12, the IC50 [2] was > 10 µM, the IC50 [3] was > 10 µM and the IC50 [4] was > 10 µM. For the same compound, the IC50 [5] was > 10 µM and the residual activity [6] was 15%.
For O=C(O)c1ccc2c(c1)nc(NCc1ccccc1)c1ncncc12, the solubility kinetic at 24 h [1] was 211 µM (≈ 69.6 µg/mL), the IC50 [7] was 1.5 µM and the IC50 [8] was 0.6 µM. For the same compound, the Activity (AMO1 [9]) was 44%, the Activity (L-363 [10]) was 36% and the Activity (RM-82) was “inactive”. The Activity (STA-ET-1) was “inactive”, the Activity (STA-ET-10) was “inactive” and the permeability [11] was “Permeable”. It also gave a residual activity [12] of 30%.
In the case of COc1cccc(CCNc2nc3cc(C(=O)O)ccc3c3cncnc23)c1, the solubility kinetic at 24 h [1] is reported as 152 µM (≈ 56.8 µg/mL).
In the case of O=C(O)c1ccc2c(c1)nc(Nc1cccc(F)c1)c1ccncc12, the solubility kinetic at 24 h [1] is reported as 237 µM (≈ 78.9 µg/mL).
O=C(O)c1ccc2c(c1)nc(Nc1ccc(Cl)cc1)c1ccncc12 gave a Kinetic_solubility [1] of 25.3 µM.
For N#Cc1cccc(Nc2nc3cc(C(=O)O)ccc3c3cncnc23)c1, the Kinetic_solubility [1] was 66.7 µM, the Activity (RM-82) was “inactive” and the Activity (STA-ET-1) was “inactive”. For the same compound, the Activity (STA-ET-10) was “inactive”.
With O=C(O)c1ccc2c(c1)nc(NCCc1cccc(F)c1)c1ncncc12 the Kinetic_solubility [1] was 147 µM.
Compound O=C(O)c1ccc2c(c1)nc(Nc1ccc(F)c(Cl)c1)c1ncncc12 has a Kinetic_solubility [1] of 49.1 µM.
In the case of N#Cc1cccc(Nc2nc3cc(C(=O)O)ccc3c3cnccc23)c1, the Kinetic_solubility [1] is reported as 131.7 µM, the Activity (RM-82) is reported as “inactive” and the Activity (STA-ET-1) is reported as “inactive”. For the same compound, the Activity (STA-ET-10) was “inactive”.
Compound O=C(O)c1ccc2c(c1)nc(Nc1ccc3ccccc3c1)c1ncncc12 has a Kinetic_solubility [1] of 54.3 µM.
O=C(O)c1ccc2c(c1)nc(NCCc1ccccc1)c1ccncc12 gave a solubility kinetic at 24 h [1] of 171 µM (≈ 58.9 µg/mL).
O=C(O)c1ccc2c(c1)nc(NCCc1cccc(Cl)c1)c1ncncc12 gave a Kinetic_solubility [1] of 109.1 µM.
With O=C(O)c1ccc2c(c1)nc(Nc1cccc(Cl)c1)c1ccncc12 [SILMITASERTIB] the Kinetic_solubility [1] was 277.1 µM, the Activity [13] was 63% and the Activity [14] was 21%. For the same compound, the Activity [15] was 63%, the permeability [11] was “Permeable” and the Activity (MDA-MB-231) was “Active”.
Work on COc1cccc(CCNc2nc3cc(C(=O)O)ccc3c3cnccc23)c1 yielded a solubility kinetic at 24 h [1] of 180 µM (≈ 67.4 µg/mL).
Work on O=C(O)c1ccc2c(c1)nc(Nc1ccccc1)c1ccncc12 yielded a solubility kinetic at 24 h [1] of 184 µM (≈ 58.1 µg/mL).
For CCC(=O)Nc1cc(Nc2cc(NC3CC3)n3ncc(C#N)c3n2)ccc1C, the Activity (AMO1 [9]) was 9%, the Activity (AMO1 [16]) was 9% and the Activity (L-363 [10]) was 9%. The Activity (L-363 [17]) was 9%, the Activity (L-363 [18]) was 9% and the Activity (STA-ET-1) was “inactive”. For the same compound, the Activity (STA-ET-10) was “inactive” and the Activity [19] was 55%.
Compound O=C(O)c1ccc2c(c1)nc(NCCc1ccccc1)c1ncncc12 has a Kinetic_solubility [1] of 146.4 µM.
O=C(O)c1ccc2c(c1)nc(Nc1cccc(F)c1)c1ncncc12 gave a solubility kinetic at 24 h [1] of 192 µM (≈ 64.2 µg/mL).
Compound O=C(O)c1ccc2c(c1)nc(Nc1ccccc1Cl)c1ncncc12 has a Kinetic_solubility [1] of 121.8 µM.
O=C(O)c1ccc2c(c1)nc(NCCc1cccc(Cl)c1)c1ccncc12 showed a solubility kinetic at 24 h [1] of 184 µM (≈ 69.5 µg/mL).
O=C(O)c1ccc2c(c1)nc(Nc1ccc(Cl)cc1)c1ncncc12 showed a solubility kinetic at 24 h [1] of 209 µM (≈ 73.3 µg/mL).
In the case of COc1cccc(Nc2nc3cc(C(=O)O)ccc3c3cnccc23)c1, the solubility kinetic at 24 h [1] is reported as 190 µM (≈ 65.8 µg/mL).
In the case of O=C(O)c1ccc2c(c1)nc(Nc1ccc3ccccc3c1)c1ccncc12, the Kinetic_solubility [1] is reported as 32.8 µM.
